Mcl-1 Bim block – human Bim-Mcl-1 interaction inhibition; Bead-based flow cytometry, Bim peptide-Mcl-1 binding; hit rate 0.1% among 190,000; Q07820; inhibition, % at 10 µM; AID 1009; in the data active means inhibition above about 40%;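 further: 0% = no compound tracer wells and 100% = peptide blocker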
Target sequence (Q07820 whole entry, looked up): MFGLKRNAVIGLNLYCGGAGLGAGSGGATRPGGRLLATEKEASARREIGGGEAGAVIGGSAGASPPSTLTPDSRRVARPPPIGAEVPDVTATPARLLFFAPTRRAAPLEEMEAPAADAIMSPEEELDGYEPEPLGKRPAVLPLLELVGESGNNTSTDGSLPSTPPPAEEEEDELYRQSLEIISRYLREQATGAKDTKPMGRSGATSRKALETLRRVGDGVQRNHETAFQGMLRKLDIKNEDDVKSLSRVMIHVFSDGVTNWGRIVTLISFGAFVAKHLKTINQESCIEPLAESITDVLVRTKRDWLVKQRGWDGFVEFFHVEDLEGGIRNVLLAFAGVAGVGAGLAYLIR
Mcl1 Noxa PPI – disrupts binding of human Mcl-1 to Noxa peptide; Q07820; TR-FRET Mcl-1/Noxa peptide binding, 2 h; inhibition, % at 21.7 µM; hit rate 1.5% among 220,000; AID 1022;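 active means compounds that cut the protein-peptide binding signal by more than 50% relative to plate controls in a single-dose test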;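 further: His-tagged Mcl-1 with rhodamine Noxa BH3 peptide and terbium anti-His antibody; 0% = Mcl-1 plus Noxa peptide wells and 100% = peptide-only wells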
Mcl1-Bid inh – disrupts binding of human Mcl-1 to Bid peptide; TR-FRET Mcl-1/Bid-Dy647 peptide binding, 1536-well; Q07820; inhibition, % at 21.7 µM; hit rate 0.97% among 220,000; AID 1021;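 active means compounds that cut the binding signal by more than half at the single screening dose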;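 further: His-tagged Mcl-1 with europium anti-His antibody binding Bid BH3 peptide; 0% = Mcl-1 plus peptide wells and 100% = peptide-only wells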
Calb biofilm kill – mixture kills Candida albicans biofilm cells. C. albicans biofilm persisters + clotrimazole, fluorescence viability; primary screen in compound mixtures of four per well. inhibition, % at 7.6 µM. hit rate 0.02% among 120,000. AID 1242;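 active means inhibition above 30.3% in the primary screen of four-compound pools, then above 30% when the compound was retested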;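 further: compounds exposed to preformed 24 h biofilms for 48 h; 0% = untreated biofilm control and 100% = clotrimazole plus chlorhexidine kill blank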
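Test system: C. albicans biofilms. Buffer or medium: RPMI/MOPS medium, pH 7.0. Timing: 48 h compound exposure at 37 °C. Technique: Alamar Blue fluorescence. Evaluation: percent inhibition of biofilm viability.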
Arbovirus anti – blocks arbovirus infection; hit rate 0.37% among 200,000; inhibition, % at 10 µM; AID 1251; arbovirus infection cell-based antiviral screen; in the data active means inhibition above about 30%
m-calpain inh – blocks pig calpain II enzyme activity | purified calpain II, fluorogenic peptide substrate, 30 min | inhibition, % at 16 µM | hit rate 0.37% among 220,000;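 active means inhibition above about 50%, limit read from the data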
* hit, by the source's call; . = no result shown. An excerpt weighted towards active compounds, which were near 2.8% of everything screened.

SMILES	Mcl-1 Bim block	Mcl1 Noxa PPI	Mcl1-Bid inh	Calb biofilm kill	Arbovirus anti	m-calpain inh
CC1=NNC(=O)/C1=C\c1cn(-c2ccccc2)nc1-c1cccs1	-10.0	14.0	33.9	15.9	-32.3	-25.9
C(=N\N1CCN(Cc2ccccc2)CC1)/c1ccccc1	.	-5.3	-72.9	23.8	.	2.7
N=c1c(C(=O)NCC2CCCO2)cc2c(=O)n3ccccc3nc2n1Cc1cccnc1 (stereo not drawn)	-4.0	12.1	-12.7	.	1.4	-413.1
Cc1ccc(C(C)C)c(OCCNC(=S)Nc2cccc3ccccc23)c1	-3.0	15.5	-20.7	.	-16.8	50.9*
Oc1ccc(/C=N/Nc2nc(-c3cccnc3)nc3ccccc23)c(O)c1	.	84.1*	-10.6	13.9	.	7.7
O=C(/C=C/c1ccccc1)NC(=S)Nc1ccc(N2CCOCC2)cc1	-2.0	16.9	-50.5	.	-3.3	38.2
COc1ccc(/C=N/Nc2nc(-c3cccnc3)nc3ccccc23)cc1OC	.	50.1	-22.4	10.9	.	-19.8
NC(=S)Nc1ccc(F)cc1F	.	-12.1	77.1*	21.0	.	18.3
CC1CCC2(CC1)NC(=O)N(CC(=O)Nc1sc3c(c1C(N)=O)CCC3)C2=O (stereo not drawn)	3.0	64.4*	-84.1	1.9	10.9	-67.0
Cc1ccc(NC(=O)CN2CCN(S(=O)(=O)c3cccs3)CC2)cc1S(=O)(=O)N(C)C	-1.0	19.4	-8.5	3.2	3.1	-56.2
Cc1nc(/C=C\C(=O)O)c2cc(C)oc2n1	-1.0	10.2	-16.6	11.8	3.9	-23.2
O=C(O)C[C@@H]1C(=O)O[C@@H]2C(COC(=O)c3cc(O)c(O)c(O)c3)O[C@@H](OC(=O)c3cc(O)c(O)c(O)c3)[C@@H](OC(=O)c3cc(O)c(O)c4c3[C@H]1[C@H](O)C(=O)O4)[C@H]2OC(=O)c1cc(O)c(O)c(O)c1 (stereo partly drawn)	.	99.5*	76.0*	3.2	.	14.7
O=C(O)c1ccccc1Nc1ccc([N+](=O)[O-])cc1	-4.0	-4.8	-7.0	9.3	37.1*	9.1
COCCN1Cc2cccc(C(=O)Nc3cccc(C)c3C)c2C1=O	-3.0	90.4*	91.4*	.	-6.7	4.7
Cn1c(CC(=O)c2ccc(Br)cc2)[n+](C)c2ccccc21	0.0	14.2	-19.2	9.7	4.7	7.4
c1ccc(COc2ccc(OCCn3cncn3)cc2)cc1	0.0	12.1	2.1	.	-2.4	13.3
c1ccc(C(c2ccccc2)c2noc(CN3CCC(c4ccncc4)CC3)n2)cc1	1.0	-14.7	-16.8	-9.2	4.4	29.8
COc1ccc(C(C2C(=O)CC(C)(C)CC2=O)C2C(=O)CC(C)(C)CC2=O)cc1	.	5.8	-42.8	13.3	.	-10.0
COc1ccc(C2CC(c3ccc(OC)cc3)n3nc(N)nc3N2)cc1 (stereo not drawn)	.	.	.	.	0.6	.
Cc1ccc(/C=C2\C(=O)ON=C2c2ccccc2)o1	-3.0	18.5	-17.7	10.0	-3.6	29.5
CN1CCN(c2cc(-c3ccccc3)nc3cc(-c4ccc(F)cc4)nn23)CC1	0.0	52.5*	6.1	.	3.9	-363.6
CCOc1c(Cl)cc(CNc2ccc(S(N)(=O)=O)cc2)cc1OC	0.0	14.6	1.4	12.4	5.0	32.5
O=C(Nc1cccc(-c2nnc(-c3ccco3)o2)c1)c1ccccc1	15.0	-5.0	5.0	3.8	-12.6	78.7*
O=[N+]([O-])c1ccc2[nH]c(O)c(N=NC(=S)Nc3cccnc3)c2c1	.	100.2*	26.4	18.6	.	-44.3
C=CCN=C1SC(C)(C)C(=O)N1S(=O)(=O)c1ccc(C)cc1	1.0	6.5	-22.3	-3.9	-2.7	13.9
SMILES	Mcl-1 Bim block	Mcl1 Noxa PPI	Mcl1-Bid inh	Calb biofilm kill	Arbovirus anti	m-calpain inh
COc1ccc(Cl)cc1C(Nc1cccnc1)c1ccc2cccnc2c1O (stereo not drawn)	0.0	46.5	96.6*	7.2	-25.5	-90.2
COc1cc(/C=C(\C#N)c2nc3c(s2)CCCC3)ccc1O	0.0	51.0*	29.5	.	-13.3	-63.7
O=C(COC(=O)c1cc(=O)c2ccccc2o1)Nc1ccc2ccccc2c1	-4.0	10.9	14.1	17.7	4.8	27.9
CC(C)CN(C(=O)COC(=O)c1cc2c(s1)CCC2)C1CCS(=O)(=O)C1 (stereo not drawn)	1.0	55.4*	-29.3	.	0.4	-80.9
CC12CCC(C(=O)NNc3ccc([N+](=O)[O-])cc3)(CC1=O)C2(C)C (stereo not drawn)	1.0	4.1	-19.8	8.4	-8.7	5.5
O=C(O)C(Cc1ccccc1)N1C(=O)/C(=C/c2ccccc2)SC1=S (stereo not drawn)	-5.0	20.8	17.4	0.8	2.4	15.8
CC(C)N1CCc2c(sc(NC(=O)c3ccc(S(=O)(=O)N4CCc5ccccc54)cc3)c2C(N)=O)C1	-1.0	71.9*	16.2	13.3	-17.1	6.2
O=S(=O)(Nc1cccc(-c2cn3ccsc3n2)c1)c1ccc(F)cc1	-2.0	0.1	98.1*	.	-7.5	-5.8
CN1CCN(c2ccc([N+](=O)[O-])cc2/C=N/NC(=O)c2cccc([N+](=O)[O-])c2)CC1	-3.0	90.7*	-0.4	13.5	5.5	19.1
COc1ccc(C2SCC(=O)N2CCCN(C)C)cc1 (stereo not drawn)	-1.0	5.8	91.5*	.	3.0	-6.2
Cc1cc(C)c(NS(=O)(=O)c2ccc(NC(=O)/C=C/C(=O)O)cc2)c(C)c1	-5.0	6.7	-11.6	24.9	-8.3	-9.2
CCC(CC)c1nnc(NC(=O)CCNC(=O)c2ccccc2Cl)s1	0.0	-12.8	-12.6	8.3	-0.7	-5.0
CCN(CC)c1ccc(N=Cc2c(C)[nH]c3ccccc23)cc1	-4.0	60.7*	-101.7	4.2	-6.2	2.1
Cc1ccc(C2=NOC(=O)/C2=C\c2ccc(C)o2)cc1	.	8.5	-45.5	31.3	.	9.2
COc1ccc(C2C(C#N)=C(N)OC3=C2C(=O)CCC3)cc1Cn1cc([N+](=O)[O-])cn1 (stereo not drawn)	7.0	3.6	-16.8	10.0	10.5	16.4
Cc1cccc2c(N=Nc3ccc(S(=O)(=O)Nc4cccc(Cl)c4)cc3[N+](=O)[O-])c(O)[nH]c12	4.0	39.4	-1.9	5.0	7.4	-29.4
CCCCc1[nH]nc2c1C1(C(=O)N(CC)c3ccccc31)C(C#N)=C(N)O2 (stereo not drawn)	-2.0	105.9*	0.2	.	8.9	-11.4
O=C(N/N=C/c1cccc([N+](=O)[O-])c1)c1cc2c(ccc3ccccc32)o1	0.0	30.6	81.8*	.	-7.5	-34.4
Cc1ccc(/C(O)=C/C(=O)C(=O)NNC(=O)C(O)(c2ccccc2)c2ccccc2)cc1	-1.0	-52.6	-6.2	6.2	-1.2	-46.0
COc1ccccc1CNC(=O)C(NC(=O)c1ccc(C)cc1)C(C)C (stereo not drawn)	1.0	8.2	-2.3	7.3	-2.0	20.1
CC(C)N1CCc2c(sc(NC(=O)c3nc4ccccc4s3)c2C(N)=O)C1	-2.0	21.4	-43.9	19.8	-6.9	-12.8
COc1ccc(CN2CCN(CCc3ccccc3)C(CCO)C2)c(O)c1 (stereo not drawn)	5.0	-9.2	-33.6	-9.3	1.0	20.6
CCOC(=O)/C(=N\Nc1ccc(Cl)cc1)Sc1nnc(-c2ccc(OC)cc2)n1C	0.0	5.3	-19.9	16.4	0.1	8.2
CC(=O)c1nc(-c2ccccc2)sc1C	-1.0	-30.5	-8.9	8.0	2.5	0.0
COc1ccc(/C=C2/C(=O)N(CC3CCCO3)C(=S)N2C)c(OC)c1 (stereo not drawn)	-5.0	1.7	-13.3	.	51.9*	10.0
Cc1nnc(NC(=O)CSc2nc3ccccc3o2)s1	7.0	25.2	2.4	10.9	2.9	23.0
Cc1ccccc1C1CCCN(Cc2nc(CC3CC3)no2)C1 (stereo not drawn)	0.0	-9.0	0.3	10.9	1.1	-19.3

Screens from PubChem.
